# ChEMBL document CHEMBL3627671, “Novel derivatives of nitro-substituted salicylic acids: Synthesis, antimicrobial activity and cytotoxicity” (Bioorg Med Chem, 2015)
# pIC50: −log10 of the molar value.
# Columns and labels:
# Candida albicans [1] = test: Antifungal activity against Candida albicans ATCC 44859 after 24 hrs by microdilution broth method; assay type: functional; conditions: ATCC 44859, 24 h
# Summary of the method: (§1)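 CLSI M27-A3 broth microdilution in RPMI 1640 with glutamine, buffered to pH 7.0 with MOPS; DMSO diluent. Yeast inoculum 5 × 10^3 ± 0.2 CFU/mL. Moulds grown on Sabouraud agar 3–10 days before spore harvest, final inoculum 0.5-5 × 10^4 CFU/mL, checked in a Bürker chamber. Incubated dark, humid, 35 °C, read at 24 and 48 h visually and at 540 nm. MIC taken as ≥80% (yeasts) or ≥50% (filamentous) growth reduction versus control.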
# Lichtheimia corymbifera [2] = test: Antifungal activity against Absidia corymbifera 272 after 48 hrs by microdilution broth method; assay type: functional; conditions: Lichtheimia corymbifera, 272, 48 h; summary of the method: as §1
# Enterococcus sp. [3] = test: Antibacterial activity against Enterococcus sp. J 14365/08 after 24 hrs by microdilution broth method; assay type: functional; conditions: J 14365/08, 24 h
# Summary of the method: (§2)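 Mueller-Hinton broth microdilution (modified M07-A07), pH 7.4 (±0.2). Compounds dissolved in DMSO, tested at final 500 to 0.49 µmol/L. Inoculum in sterile water matched to 0.5 McFarland. Incubated in the dark, humid atmosphere, 35 °C, read at 24 and 48 h visually and at 540 nm. MIC taken as ≥95% growth reduction (IC95) versus control.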
# [4] = test system: Trichophyton mentagrophytes; test: Antifungal activity against Trichophyton mentagrophytes 445 after 48 hrs by microdilution broth method; assay type: functional; conditions: Trichophyton mentagrophytes, 445, 48 h
# Candida tropicalis [5] = test: Antifungal activity against Candida tropicalis 156 after 48 hrs by microdilution broth method; assay type: functional; conditions: Candida tropicalis, 156, 48 h; summary of the method: as §1
# Mycobacterium kansasii [6] = test: Antimycobacterial activity against Mycobacterium kansasii 235/80 after 21 days; assay type: functional; conditions: 235/80, 504 h
# Summary of the method: (§3)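 Šula's semisynthetic medium micromethod at 37 °C, read after 7, 14 and 21 days. The 1.0 McFarland suspension was diluted 10^-4. MIC determined. 6509/96 is a clinical isolate.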
# Trichosporon asahii [7] = test: Antifungal activity against Trichosporon asahii 1188 after 48 hrs by microdilution broth method; assay type: functional; conditions: Trichosporon asahii, 1188, 48 h; summary of the method: as §1
# Mycobacterium kansasii [8] = test: Antimycobacterial activity against Mycobacterium kansasii 235/80 after 7 days; assay type: functional; conditions: 235/80, 168 h; summary of the method: as §3
# Escherichia coli [9] = test: Antibacterial activity against Escherichia coli CCM4517 after 48 hrs by microdilution broth method; assay type: functional; conditions: CCM4517, 48 h; summary of the method: as §2
# Staphylococcus aureus [10] = test: Antibacterial activity against methicillin-resistant Staphylococcus aureus H 5996/08 after 48 hrs by microdilution broth method; assay type: functional; conditions: H 5996/08, 48 h
# Enterococcus sp. [11] = test: Antibacterial activity against Enterococcus sp. J 14365/08 after 48 hrs by microdilution broth method; assay type: functional; conditions: J 14365/08, 48 h; summary of the method: as §2
# Mycobacterium kansasii [12] = test: Antimycobacterial activity against Mycobacterium kansasii 6509/96 after 7 days; assay type: functional; conditions: 6509/96, 168 h; summary of the method: as §3
# Pichia kudriavzevii [13] = test: Antifungal activity against Candida krusei E28 after 48 hrs by microdilution broth method; assay type: functional; conditions: E28, 48 h; summary of the method: as §1
# Pseudomonas aeruginosa [14] = test: Antibacterial activity against Pseudomonas aeruginosa CCM 1961 after 48 hrs by microdilution broth method; assay type: functional; conditions: CCM 1961, 48 h; summary of the method: as §2
# Mycobacterium avium [15] = test: Antimycobacterial activity against Mycobacterium avium 330/80 after 14 days; assay type: functional; conditions: 330/80, 336 h
# Escherichia coli [16] = test: Antibacterial activity against Escherichia coli CCM4517 after 24 hrs by microdilution broth method; assay type: functional; conditions: CCM4517, 24 h; summary of the method: as §2
# Staphylococcus aureus [17] = test: Antibacterial activity against Staphylococcus aureus CCM 4516/08 after 24 hrs by microdilution broth method; assay type: functional; conditions: CCM 4516/08, 24 h
# [18] = Selectivity index, ratio of CI50 for human HepG2 cells to MIC100 for Mycobacterium tuberculosis H37Rv 331/88
# Pichia kudriavzevii [19] = test: Antifungal activity against Candida krusei E28 after 24 hrs by microdilution broth method; assay type: functional; conditions: E28, 24 h; summary of the method: as §1
# Klebsiella pneumoniae [20] = test: Antibacterial activity against Klebsiella pneumoniae D 11750/08 after 48 hrs by microdilution broth method; assay type: functional; conditions: D 11750/08, 48 h; summary of the method: as §2
# Mycobacterium kansasii [21] = test: Antimycobacterial activity against Mycobacterium kansasii 235/80 after 14 days; assay type: functional; conditions: 235/80, 336 h; summary of the method: as §3
# Mycobacterium kansasii [22] = test: Antimycobacterial activity against Mycobacterium kansasii 6509/96 after 14 days; assay type: functional; conditions: 6509/96, 336 h; summary of the method: as §3
# Nakaseomyces glabratus [23] = test: Antifungal activity against Candida glabrata 20/I after 24 hrs by microdilution broth method; assay type: functional; summary of the method: as §1
# Aspergillus fumigatus [24] = test: Antifungal activity against Aspergillus fumigatus 231 after 24 hrs by microdilution broth method; assay type: functional; conditions: Aspergillus fumigatus, 231, 24 h; summary of the method: as §1
# Mycobacterium avium [25] = test: Antimycobacterial activity against Mycobacterium avium 330/80 after 21 days; assay type: functional; conditions: 330/80, 504 h
# HepG2 = test: Cytotoxicity against human HepG2 cells after 24 hrs […]; assay type: cell-based; conditions: HepG2, 24 h
# Aspergillus fumigatus [26] = test: Antifungal activity against Aspergillus fumigatus 231 after 48 hrs by microdilution broth method; assay type: functional; conditions: Aspergillus fumigatus, 231, 48 h; summary of the method: as §1
# Staphylococcus aureus [27] = test: Antibacterial activity against Staphylococcus aureus CCM 4516/08 after 48 hrs by microdilution broth method; assay type: functional; conditions: CCM 4516/08, 48 h
# Lichtheimia corymbifera [28] = test: Antifungal activity against Absidia corymbifera 272 after 24 hrs by microdilution broth method; assay type: functional; conditions: Lichtheimia corymbifera, 272, 24 h; summary of the method: as §1
# [29] = test system: Mycobacterium tuberculosis; test: Antimycobacterial activity against Mycobacterium tuberculosis H37Rv 331/88 after 14 days; assay type: functional; conditions: H37Rv 331/88, 336 h
# Pseudomonas aeruginosa [30] = test: Antibacterial activity against Pseudomonas aeruginosa CCM 1961 after 24 hrs by microdilution broth method; assay type: functional; conditions: CCM 1961, 24 h; summary of the method: as §2
# Candida albicans [31] = test: Antifungal activity against Candida albicans ATCC 44859 after 48 hrs by microdilution broth method; assay type: functional; conditions: ATCC 44859, 48 h; summary of the method: as §1
# [32] = test system: Staphylococcus epidermidis; test: Antibacterial activity against Staphylococcus epidermidis H 6966/08 after 48 hrs by microdilution broth method; assay type: functional; conditions: H 6966/08, 48 h; summary of the method: as §2
# Trichosporon asahii [33] = test: Antifungal activity against Trichosporon asahii 1188 after 24 hrs by microdilution broth method; assay type: functional; conditions: Trichosporon asahii, 1188, 24 h; summary of the method: as §1
# [34] = test system: Staphylococcus epidermidis; test: Antibacterial activity against Staphylococcus epidermidis H 6966/08 after 24 hrs by microdilution broth method; assay type: functional; conditions: H 6966/08, 24 h; summary of the method: as §2
# Candida tropicalis [35] = test: Antifungal activity against Candida tropicalis 156 after 24 hrs by microdilution broth method; assay type: functional; conditions: Candida tropicalis, 156, 24 h; summary of the method: as §1
# [36] = test system: Trichophyton mentagrophytes; test: Antifungal activity against Trichophyton mentagrophytes 445 after 24 hrs by microdilution broth method; assay type: functional; conditions: Trichophyton mentagrophytes, 445, 24 h
# Klebsiella pneumoniae [37] = test: Antibacterial activity against ESBL-positive Klebsiella pneumoniae J 14368/08 after 24 hrs by microdilution broth method; assay type: functional; conditions: J 14368/08, 24 h; summary of the method: as §2
# Klebsiella pneumoniae [38] = test: Antibacterial activity against Klebsiella pneumoniae D 11750/08 after 24 hrs by microdilution broth method; assay type: functional; conditions: D 11750/08, 24 h; summary of the method: as §2
# Mycobacterium kansasii [39] = test: Antimycobacterial activity against Mycobacterium kansasii 6509/96 after 21 days; assay type: functional; conditions: 6509/96, 504 h; summary of the method: as §3
# Klebsiella pneumoniae [40] = test: Antibacterial activity against ESBL-positive Klebsiella pneumoniae J 14368/08 after 48 hrs by microdilution broth method; assay type: functional; conditions: J 14368/08, 48 h; summary of the method: as §2
# Nakaseomyces glabratus [41] = test: Antifungal activity against Candida glabrata 20/I after 48 hrs by microdilution broth method; assay type: functional; summary of the method: as §1
# [42] = test system: Mycobacterium tuberculosis; test: Antimycobacterial activity against Mycobacterium tuberculosis H37Rv 331/88 after 21 days; assay type: functional; conditions: H37Rv 331/88, 504 h
# Staphylococcus aureus [43] = test: Antibacterial activity against methicillin-resistant Staphylococcus aureus H 5996/08 after 24 hrs by microdilution broth method; assay type: functional; conditions: H 5996/08, 24 h
compound,measurement,setting,value
O=C(Nc1ccc(Cl)c(Cl)c1)c1cc([N+](=O)[O-])ccc1O,MIC,Candida albicans [1],> 500 µM
same,MIC,Lichtheimia corymbifera [2],> 500 µM
same,MIC,Enterococcus sp. [3],125 µM
same,MIC,[4],250 µM
same,MIC,Candida tropicalis [5],> 500 µM
same,MIC,Mycobacterium kansasii [6],32 µM
same,MIC,Trichosporon asahii [7],> 500 µM
same,MIC,Mycobacterium kansasii [8],16 µM
same,MIC,Escherichia coli [9],> 500 µM
same,MIC,Staphylococcus aureus [10],31.2 µM
same,MIC,Enterococcus sp. [11],125 µM
same,MIC,Mycobacterium kansasii [12],32 µM
same,MIC,Pichia kudriavzevii [13],> 500 µM
same,MIC,Pseudomonas aeruginosa [14],> 500 µM
same,MIC,Mycobacterium avium [15],125 µM
same,MIC,Escherichia coli [16],> 500 µM
same,MIC,Staphylococcus aureus [17],31.2 µM
same,Selectivity Index,[18],0.556
same,MIC,Pichia kudriavzevii [19],> 500 µM
same,MIC,Klebsiella pneumoniae [20],> 500 µM
same,MIC,Mycobacterium kansasii [21],32 µM
same,MIC,Mycobacterium kansasii [22],32 µM
same,MIC,Nakaseomyces glabratus [23],> 500 µM
same,MIC,Aspergillus fumigatus [24],> 500 µM
same,MIC,Mycobacterium avium [25],125 µM
same,pIC50,HepG2,5.05
same,MIC,Aspergillus fumigatus [26],> 500 µM
same,MIC,Staphylococcus aureus [27],31.2 µM
same,MIC,Lichtheimia corymbifera [28],> 500 µM
same,MIC,[29],8 µM
same,MIC,Pseudomonas aeruginosa [30],> 500 µM
same,MIC,Candida albicans [31],> 500 µM
same,MIC,[32],62.5 µM
same,MIC,Trichosporon asahii [33],> 500 µM
same,MIC,[34],62.5 µM
same,MIC,Candida tropicalis [35],> 500 µM
same,MIC,[36],250 µM
same,MIC,Klebsiella pneumoniae [37],> 500 µM
same,MIC,Klebsiella pneumoniae [38],> 500 µM
same,MIC,Mycobacterium kansasii [39],32 µM
same,MIC,Klebsiella pneumoniae [40],> 500 µM
same,MIC,Nakaseomyces glabratus [41],> 500 µM
same,MIC,[42],16 µM
same,MIC,Staphylococcus aureus [43],31.2 µM
O=C(Nc1cccc(C(F)(F)F)c1)c1cc([N+](=O)[O-])ccc1O,MIC,Candida albicans [1],> 500 µM
same,MIC,Lichtheimia corymbifera [2],500 µM
same,MIC,Enterococcus sp. [3],> 500 µM
same,MIC,[4],500 µM
same,MIC,Candida tropicalis [5],> 500 µM
same,MIC,Mycobacterium kansasii [6],62.5 µM
same,MIC,Trichosporon asahii [7],500 µM
same,MIC,Mycobacterium kansasii [8],16 µM
same,MIC,Escherichia coli [9],> 500 µM
same,MIC,Staphylococcus aureus [10],31.2 µM
same,MIC,Enterococcus sp. [11],> 500 µM
same,MIC,Mycobacterium kansasii [12],32 µM
same,MIC,Pichia kudriavzevii [13],> 500 µM
same,MIC,Pseudomonas aeruginosa [14],> 500 µM
same,MIC,Mycobacterium avium [15],125 µM
same,MIC,Escherichia coli [16],> 500 µM
same,MIC,Staphylococcus aureus [17],31.2 µM
same,Selectivity Index,[18],0.463
same,MIC,Pichia kudriavzevii [19],> 500 µM
same,MIC,Klebsiella pneumoniae [20],> 500 µM
same,MIC,Mycobacterium kansasii [21],32 µM
same,MIC,Mycobacterium kansasii [22],62.5 µM
same,MIC,Nakaseomyces glabratus [23],> 500 µM
same,MIC,Aspergillus fumigatus [24],500 µM
same,MIC,Mycobacterium avium [25],125 µM
same,pIC50,HepG2,5.13
same,MIC,Aspergillus fumigatus [26],500 µM
same,MIC,Staphylococcus aureus [27],31.2 µM
same,MIC,Lichtheimia corymbifera [28],500 µM
same,MIC,[29],8 µM
same,MIC,Pseudomonas aeruginosa [30],> 500 µM
same,MIC,Candida albicans [31],> 500 µM
same,MIC,[32],31.2 µM
same,MIC,Trichosporon asahii [33],500 µM
same,MIC,[34],31.2 µM
same,MIC,Candida tropicalis [35],> 500 µM
same,MIC,[36],500 µM
same,MIC,Klebsiella pneumoniae [37],> 500 µM
same,MIC,Klebsiella pneumoniae [38],> 500 µM
same,MIC,Mycobacterium kansasii [39],62.5 µM
same,MIC,Klebsiella pneumoniae [40],> 500 µM
same,MIC,Nakaseomyces glabratus [41],> 500 µM
same,MIC,[42],16 µM
same,MIC,Staphylococcus aureus [43],31.2 µM
